Only some compounds are listed: those with a hit (about 0.9% of all), similar ones and a draw of the others.
RGS7-Gao reg: human RGS7-Galphao interaction regulation | binding response (% of control), % at 10 µM | 220,000 tested, 0.35% active | P09471 | Multiplexed bead flow cytometry, RGS7-Galphao binding; actives lie on both sides; in the data active = binding response below about 49% or above about 150%; inconclusive = no clear call, values can overlap the other calls; inactive = in between;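 note: fluorescent Galphao held in activated GDP-AlF4 state binding bead-coupled RGS7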
RGS8-Gao: regulators of human RGS8-Galphao interaction. P09471. response (percent of control binding), % at 10 µM. 220,000 tested, 0.34% active. multiplexed bead flow cytometry, RGS8-Galphao binding; actives lie on both sides; in the data active = response below about 60% or above about 140%; inactive = in between;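 note: Galphao activated as the GDP aluminium fluoride complex binding bead-coupled RGS8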
RGS4-Gao reg: modulates binding of RGS4 to human Galphao | Multiplexed bead flow cytometry; actives lie on both sides | 220,000 tested, 0.33% active | AID 1415 | binding response (% of control), % at 10 µM | P09471; in the data active = binding response below about 49% or above about 150%; inactive = in between;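 note: fluorescent Galphao activated with aluminum fluoride binding bead-coupled RGS4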
ABCG2 inh: inhibitors of human ABCG2 transporter, ABCB1 counter-screen. Q9UNQ0. IgMXP3 cells, JC-1 efflux, flow cytometry. inhibition, % at 6.6 µM. 190,000 tested, 0.1% active. AID 1325;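 active = inhibition above 80%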
Target sequence (Q9UNQ0 whole entry, looked up): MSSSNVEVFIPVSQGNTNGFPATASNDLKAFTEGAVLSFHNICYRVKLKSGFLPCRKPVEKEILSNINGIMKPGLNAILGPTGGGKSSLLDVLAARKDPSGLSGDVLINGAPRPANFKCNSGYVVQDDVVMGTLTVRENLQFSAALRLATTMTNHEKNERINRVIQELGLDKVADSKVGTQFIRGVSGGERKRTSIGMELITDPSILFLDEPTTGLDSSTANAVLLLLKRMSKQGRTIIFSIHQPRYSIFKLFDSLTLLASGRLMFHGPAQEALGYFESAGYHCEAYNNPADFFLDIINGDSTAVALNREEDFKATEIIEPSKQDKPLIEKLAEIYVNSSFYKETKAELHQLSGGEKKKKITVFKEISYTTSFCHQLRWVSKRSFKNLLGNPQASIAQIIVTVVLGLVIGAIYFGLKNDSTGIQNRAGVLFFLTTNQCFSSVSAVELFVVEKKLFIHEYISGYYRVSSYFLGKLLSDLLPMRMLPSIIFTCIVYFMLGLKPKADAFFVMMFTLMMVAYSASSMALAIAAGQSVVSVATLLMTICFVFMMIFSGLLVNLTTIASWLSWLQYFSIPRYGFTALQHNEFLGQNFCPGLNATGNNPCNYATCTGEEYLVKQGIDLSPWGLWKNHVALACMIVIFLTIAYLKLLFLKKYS
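Incubation: cells with compound and JC-1, 10 min at 25 °C, rotating, no wash / Test system: IgMXP3 (ABCG2) plus far-red-tagged CCRF-Adr (ABCB1) cells / Compound dosing: one concentration, 6.6 µM final / Also added: JC-1 fluorescent substrate / Evaluation: efflux inhibition in percent versus controls / Detection: flow cytometry, 530 nm JC-1 signal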
ABCB1 inh: human ABCB1 inhibition, ABCG2 as counter-screen; P08183; CCRF-Adr cells, JC-1 efflux, flow cytometry; inhibition, % at 6.6 µM; 190,000 tested, 0.067% active; in the data active = inhibition above about 40%;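 note: higher value means more JC-1 retained so stronger ABCB1 efflux block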
RGS16-Gao: modulates binding between human RGS16 and Galphao. 220,000 tested, 0.38% active. bead-based flow cytometry RGS16-Galphao binding, fluorescence; actives lie on both sides. O15492+P09471. binding response (% of control), % at 10 µM;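 note: Galphao activated by GDP with aluminum fluoride before binding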
RGS-Gao: RGS4-Galphao interaction regulator (human) | shares compounds with RGS16-Gao | multiplexed bead flow cytometry, RGS–Galpha-o binding | RGS4–Galpha-o binding response, % at 10 µM | 1,600 tested, 99% active | AID 1504;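 note: fluorescently labeled Galpha-o bound to GDP with aluminium fluoride binding biotinylated RGS beads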
Biotin-avidin: counter-screen: compounds disrupting biotin binding to avidin beads; shares compounds with RGS16-Gao; streptavidin beads, fluorescein-biotin binding, flow cytometry; inhibition, % at 10 µM; 1,700 tested, under 10 active; AID 1783;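 active = inhibition above 50%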;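 note: median green fluorescence of gated singlet beads compared with DMSO control wells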
RGS8-Gao single: RGS8-Galphao interaction regulation, single point confirmation. bead-based flow cytometry RGS8-Galphao binding, fluorescence; actives lie on both sides. shares compounds with RGS16-Gao. binding response (% of control), % at 10 µM. 1,700 tested, 3% active. AID 1836; in the data active = binding response below about 72% or above about 130%; inactive = in between;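 note: Galphao activated as GDP AlF4 complex before binding bead RGS8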
RGS7-Gao confirm: confirmation of regulators of human RGS7-Galphao interaction; shares compounds with RGS16-Gao; bead-based flow cytometry RGS7-Galphao binding; actives lie on both sides; response (percent of control binding), % at 10 µM; 1,700 tested, 7.8% active; AID 1837; in the data active = response below about 75% or above about 130%; inactive = in between;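 note: fluorescent Galphao activated with GDP and aluminum fluoride binding bead-coupled RGS7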
RGS16-Gao conf: RGS16-Galphao interaction regulation, single point confirmation; 1,700 tested, 4% active; bead-based flow cytometry, RGS16-Galphao binding; actives lie on both sides; response (% of control binding), % at 10 µM; shares compounds with RGS16-Gao; in the data active = response below about 74% or above about 130%; inactive = in between;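 note: Galphao activated as the GDP aluminium fluoride complex binding bead-coupled RGS16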
RGS4-Gao confirm: confirmation of regulators of human RGS4-Galphao interaction; shares compounds with RGS16-Gao; RGS4-Galphao binding, multiplexed bead flow cytometry; actives lie on both sides; binding response (% of control), % at 10 µM; 1,700 tested, 4% active; AID 1840; in the data active = binding response below about 74% or above about 130%; inactive = in between
RGS19-Gao single: RGS19-Galphao interaction regulation, single point confirmation | bead-based flow cytometry RGS19-Galphao binding; actives lie on both sides | 1,700 tested, 5% active | shares compounds with RGS16-Gao | response (percent of control binding), % at 10 µM; in the data active = response below about 50% or above about 160%; inactive = in between
Each line names hits and unclear results; the compound was inactive in the other large screens (follow-up assays come after a bar, where shown); [ ] = dose if it differs, or a comment. Unless noted, the rule behind the calls is not given here.

Cc1cc(NC(=O)CSc2ccc3nnc(CCNS(=O)(=O)c4ccccc4)n3n2)no1	none
Cc1ccc(-c2ccc(OCC(=O)N3CCOCC3)cc2)cc1	none
CCOC(=O)c1cc(OCC(=O)NC(C)C(C)C)cc(C(=O)OCC)c1 (configuration not stated)	RGS7-Gao reg -9.7, RGS8-Gao 6.1, RGS4-Gao reg -31, RGS16-Gao -19 | Biotin-avidin inactive | RGS8-Gao single inactive | RGS7-Gao confirm inactive | RGS16-Gao conf inactive | RGS4-Gao confirm inactive | RGS19-Gao single inactive
Oc1cc2c(cc1O)C1c3ccc(O)c(O)c3OCC1(O)C2 (configuration not stated)	RGS7-Gao reg 32, RGS8-Gao 19, RGS16-Gao 3.4 | RGS-Gao 67
COc1ccc(NC(=S)Nc2ccc(OCc3ccccc3)cc2)c(OC)c1	RGS7-Gao reg 165[activator] | RGS-Gao 140 | Biotin-avidin inactive | RGS8-Gao single inactive | RGS7-Gao confirm inactive | RGS16-Gao conf inactive | RGS4-Gao confirm inactive | RGS19-Gao single inactive
CC1(C)Cc2cccc(OCC(=O)Nc3cc(C(F)(F)F)ccc3N3CCOCC3)c2O1	RGS7-Gao reg 226[activator] | RGS-Gao 118 | Biotin-avidin inactive | RGS8-Gao single inactive | RGS7-Gao confirm inactive | RGS16-Gao conf inactive | RGS4-Gao confirm inactive | RGS19-Gao single inactive
Cc1cc(N2CCN(C(c3ccccc3)c3ccccc3)CC2)n2ncnc2n1	none (no result: RGS7-Gao reg, RGS8-Gao, RGS4-Gao reg, RGS16-Gao) | Biotin-avidin inactive | RGS8-Gao single inactive | RGS7-Gao confirm inactive | RGS16-Gao conf inactive | RGS4-Gao confirm inactive | RGS19-Gao single inactive
O=C(Nc1ccccc1SCC1CSc2nc3ccccc3c(=O)n21)c1ccccc1Cl (configuration not stated)	none (no result: RGS7-Gao reg, RGS8-Gao, RGS4-Gao reg, RGS16-Gao) | Biotin-avidin inactive | RGS8-Gao single inactive | RGS7-Gao confirm 75 | RGS16-Gao conf inactive | RGS4-Gao confirm inactive | RGS19-Gao single inactive
COC(=O)Nc1csc2c1NC(=O)CCCC2	RGS7-Gao reg inconclusive, RGS8-Gao 18, RGS4-Gao reg -9.2, RGS16-Gao -4.2 (no result: ABCG2 inh, ABCB1 inh) | Biotin-avidin inactive | RGS8-Gao single inactive | RGS7-Gao confirm inactive | RGS16-Gao conf inactive | RGS4-Gao confirm inactive | RGS19-Gao single inactive
Cc1cc(N)ccc1-n1c(C)ccc1C	none
Cc1cc(C(=O)CSc2nc3ccccc3c(=O)n2C)c(C)n1Cc1ccc2c(c1)OCO2	RGS4-Gao reg active[activator], RGS16-Gao active[activator] (no result: RGS8-Gao) | Biotin-avidin inactive | RGS8-Gao single inactive | RGS7-Gao confirm inactive | RGS16-Gao conf inactive | RGS4-Gao confirm inactive | RGS19-Gao single inactive
Cc1ccc(NC(=O)CC2SC(=Nc3ccc(O)cc3)NC2=O)cc1 (configuration not stated)	none
COC(=O)c1sccc1NC(=O)c1c(C)noc1C	none
Cc1ccccc1-n1sc2cc(F)ccc2c1=O	RGS8-Gao 37.2, RGS16-Gao 4.8 | RGS-Gao 89.6
CS(=O)(=O)c1ccc(C(=O)NCCN2C(=O)S/C(=C\c3cccnc3)C2=O)cc1[N+](=O)[O-]	none
O=C1COc2ccc(C(=O)COC(=O)CNC(=O)C3CCCCC3)cc2N1	RGS7-Gao reg 167[activator], RGS8-Gao 145[activator], RGS4-Gao reg 153[activator] | Biotin-avidin inactive | RGS8-Gao single inactive | RGS7-Gao confirm inactive | RGS16-Gao conf inactive | RGS4-Gao confirm inactive | RGS19-Gao single inactive
COc1cccc(-c2cnc(NCc3cc(Cl)ccc3O)n2C)c1	RGS7-Gao reg 160[activator] | RGS-Gao 117
COCCCNc1ccnc2c(Cl)cccc12	none (no result: RGS16-Gao) | Biotin-avidin inactive | RGS8-Gao single inactive | RGS7-Gao confirm inactive | RGS16-Gao conf inactive | RGS4-Gao confirm inactive | RGS19-Gao single inactive
CCc1ccc(C2CC(c3ccco3)=NN2S(C)(=O)=O)cc1 (configuration not stated)	none (no result: RGS7-Gao reg, RGS8-Gao, RGS4-Gao reg, RGS16-Gao) | Biotin-avidin inactive | RGS8-Gao single inactive | RGS7-Gao confirm inactive | RGS16-Gao conf inactive | RGS4-Gao confirm inactive | RGS19-Gao single inactive
CCOc1ccc(-n2nc3c(SCCN4CCCC4)nnc(C)c3c2C)cc1	RGS7-Gao reg 210[activator], RGS4-Gao reg 183[activator], RGS16-Gao 202[activator] | Biotin-avidin inactive | RGS8-Gao single inactive | RGS7-Gao confirm inactive | RGS16-Gao conf inactive | RGS4-Gao confirm inactive | RGS19-Gao single inactive
CC(=O)c1c(C)[nH]c(C(=O)CSc2nnc(-c3ccco3)o2)c1C	RGS7-Gao reg inconclusive
Cc1cccc(OC(C)C(=O)N(Cc2cccs2)C2CCS(=O)(=O)C2)c1C (configuration not stated)	RGS16-Gao -16 | RGS-Gao 69 | Biotin-avidin inactive | RGS8-Gao single inactive | RGS7-Gao confirm inactive | RGS16-Gao conf inactive | RGS4-Gao confirm inactive | RGS19-Gao single inactive
CCc1c(O)nc(SCC(=O)Nc2nc3ccccc3s2)n(C2CCCCC2)c1=O	RGS7-Gao reg inconclusive (no result: ABCG2 inh, ABCB1 inh)
Nc1nc(SCC(=O)N2CCOCC2)n[nH]1	RGS7-Gao reg 189[activator] | RGS-Gao 129 | Biotin-avidin inactive | RGS8-Gao single inactive | RGS7-Gao confirm inactive | RGS16-Gao conf inactive | RGS4-Gao confirm inactive | RGS19-Gao single inactive

High-throughput results: PubChem BioAssay, NMMLSC
